Assay [1] has as its system Mus musculus. As to the kind of experiment: Antitussive activity in ammonia liquor-induced mouse assessed as number of cough times at 10 mg/kg, po daily for 3 consecutive days administered before ammonia liquor induction measured for 3 mins. The format is functional. Put shortly: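 Mice were dosed for three days, with vehicle 0.5% sodium carboxymethyl cellulose at 0.2 mL/mouse; codeine 10 mg/kg served as positive control. On day 3, 2 h post-dose, each mouse was placed in a glass chamber and exposed for 5 s to 28% NH4OH aerosol nebulised by compressed air at about 400 mmHg. Coughs were counted over 3 min from spray onset; n = 10, mean ± SD.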

The subject of assay [2] is Mus musculus. As to the kind of experiment: Antitussive activity in ammonia liquor-induced mouse assessed as number of cough times at 5 mg/kg, po daily for 3 consecutive days administered before ammonia liquor induction measured for 3 mins. It is filed as functional. Put shortly: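 Mice were dosed in 0.5% sodium carboxymethyl cellulose vehicle (0.2 mL/mouse). On day 3, 2 h after dosing, they were placed in a glass chamber and exposed for 5 s to 28% NH₄OH aerosol, nebulized with compressed air at about 400 mmHg. Coughs were counted over 3 min from spray start. Codeine 10 mg/kg was the positive control and vehicle the negative control. n = 10, mean ± SD.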

In assay [3] the test system is A549. As to the kind of experiment: Antitumor activity against human A549 cells at 0.1 uM by MTT assay. It is filed as functional, cell-based. Put shortly: (§1)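 MTT growth-inhibition assay on human A549, BGC-823, SMMC-7721 and HL-60 cancer cells. Each compound was tested at 1×10^-7, 1×10^-6 and 1×10^-5 mol/L. Percent inhibition was calculated relative to untreated cells.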

Assay [4] has as its system BGC-823. As to the kind of experiment: Antitumor activity against human BGC-823 cells at 0.1 uM by MTT assay. It is filed as functional, cell-based. Put shortly:
as §1

In assay [5] the test system is SMMC-7721. Briefly: Antitumor activity against human SMMC7721 cells at 0.1 uM by MTT assay. The format is functional, cell-based. Put shortly: as §1
For assay [6], the system named is HL-60. Briefly: Antitumor activity against human HL-60 cells at 0.1 uM by MTT assay. The format is functional, cell-based. Put shortly: as §1
(Tetrazolium dyes change colour on reduction, which living cells bring about.)

Assay [7] has as its system A549. As to the kind of experiment: Antitumor activity against human A549 cells at 1 uM by MTT assay. It is filed as functional, cell-based. Put shortly:
as §1

The test system of assay [8] is BGC-823. As to the kind of experiment: Antitumor activity against human BGC-823 cells at 1 uM by MTT assay. The format is functional, cell-based. Put shortly:
as §1

Assay [9] has as its system SMMC-7721. As to the kind of experiment: Antitumor activity against human SMMC7721 cells at 1 uM by MTT assay. The format is functional, cell-based. Put shortly:
as §1

For assay [10], the system named is HL-60. As to the kind of experiment: Antitumor activity against human HL-60 cells at 1 uM by MTT assay. It is filed as functional, cell-based. Put shortly: as §1
In assay [11] the test system is HL-60. Briefly: Antitumor activity against human HL-60 cells at 10 uM by MTT assay. It is filed as functional. Put shortly: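 HL-60 cells were tested by MTT assay at 1×10^-7, 1×10^-6 and 1×10^-5 mol/L of each compound. Percent growth inhibition was calculated relative to untreated cells.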

Activity data for six compounds are collected here from ChEMBL document CHEMBL1142589, “Steroidal alkaloids from the bulbs of Fritillaria puqiensis” (2005).

Structures are written as SMILES. The source made the active and inactive calls. The calls are words filed in the database; no cut-off is given here.

With `C[C@H]1CC[C@H]([C@@H](C)[C@H]2CC[C@H]3[C@@H]4CC(=O)[C@H]5C[C@@H](O)CC[C@]5(C)[C@H]4CC[C@]23C)NC1`, the Activity in assay [1] amounted to 18; in [2], 23; in assay [11], 51%. Besides, the result in assay [3], in [4], in assay [5], in assay [6], in assay [7] and in assay [8] was inactive. In addition, the result in [9] and in [10] was inactive.

As for `CC1=C2C[C@H]3[C@@H](CC(=O)[C@H]4C[C@@H](O)CC[C@@]43C)[C@@H]2CC[C@@H]1[C@@H](C)[C@@H]1[C@H](O)C[C@@H](C)CN1C` (relative stereo) [PUQIENINE B], the figures for the Activity in [1] and in assay [2] were 10 and 12, respectively. For the same compound, the result in [3], in assay [4], in [5], in assay [6], in assay [7] and in [8] was inactive. Besides, the result in assay [9] and in assay [10] was inactive.

On to `CC1=C2C[C@H]3[C@@H](C[C@@H](O)[C@H]4C[C@@H](O)CC[C@@]43C)[C@@H]2CC[C@@H]1[C@@H](C)[C@@H]1[C@H](O)C[C@@H](C)CN1C` (relative stereo) [PUQIENINE A], for which the Activity is listed as 14 in assay [1] and 18 in assay [2]. The outcome in assay [3], in [4], in assay [5], in assay [6], in assay [7] and in assay [8] was inactive. Also, the result in assay [9] and in [10] was inactive.

Take `COc1ccc2c3c1O[C@H]1[C@@H](O)C=C[C@H]4[C@@H](C2)N(C)CC[C@@]341` [CODEINE]: the Activity in [1] came out at 5.

On to `C[C@H]1CC[C@H]([C@@H](C)[C@H]2CC[C@H]3[C@@H]4CC(=O)[C@H]5C[C@@H](O[C@@H]6O[C@H](CO)[C@@H](O)[C@H](O)[C@H]6O)CC[C@]5(C)[C@H]4CC[C@]23C)N(C)C1` [PUQIETINONOSIDE], for which the figures for the Activity in assay [1] and in assay [2] were 13 and 17, respectively. Further, the result in assay [3], in [4], in assay [5], in [6], in assay [7] and in [8] was inactive. In addition, the outcome in assay [9] and in [10] was inactive.

`C[C@@H]1CC[C@@H]([C@@H](C)[C@@H]2CC[C@H]3[C@@H]4CC(=O)[C@H]5C[C@@H](O)CC[C@]5(C)[C@H]4CC[C@]23C)N(C)C1` [PUQIETINONE]: the Activity in assay [1] is recorded as 11; in assay [2], 17.
